ChEMBL document CHEMBL1149184, “Development of a new type of allosteric modulator of muscarinic receptors: hybrids of the antagonist AF-DX 384 and the hexamethonio derivative W84” (J Med Chem, 2004)

Key:
[1] = target: T1, Muscarinic acetylcholine receptor M2 (Sus scrofa) (UniProt P06199); experiment: Emax dissociation towards Muscarinic acetylcholine receptor M2 in porcine heart using [3H]NMS as a radioligand
T1 sequence (whole entry): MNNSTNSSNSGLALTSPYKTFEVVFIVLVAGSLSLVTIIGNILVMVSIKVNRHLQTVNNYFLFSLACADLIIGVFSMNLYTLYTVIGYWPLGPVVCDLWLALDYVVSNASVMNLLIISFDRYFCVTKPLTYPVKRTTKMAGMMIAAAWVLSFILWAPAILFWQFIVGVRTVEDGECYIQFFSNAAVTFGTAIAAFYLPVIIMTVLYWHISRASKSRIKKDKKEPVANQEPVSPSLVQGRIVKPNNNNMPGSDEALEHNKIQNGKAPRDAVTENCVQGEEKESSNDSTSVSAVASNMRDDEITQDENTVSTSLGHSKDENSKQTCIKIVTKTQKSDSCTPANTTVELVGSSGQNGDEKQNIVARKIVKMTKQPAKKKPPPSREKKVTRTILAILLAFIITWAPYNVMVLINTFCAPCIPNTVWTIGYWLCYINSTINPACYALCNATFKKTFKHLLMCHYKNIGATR
Method in brief: (§1)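 Dissociation assay at 37 °C on porcine cardiac membranes in Mg/Tris buffer, pH 7.3. Membranes were preincubated 30 min with 0.2 nM [3H]NMS, then dissociation was started with 1 μM atropine ± test compound and tracked for 120 min. Apparent dissociation rate constants k-1 against log concentration were fitted with a four-parameter logistic curve.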

[2] = target: T1, Muscarinic acetylcholine receptor M2 (Sus scrofa); experiment: Palpha towards Muscarinic acetylcholine receptor M2 in porcine heart using [3H]NMS as a radioligand
Method in brief: (§2)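 Porcine heart membranes with 0.2 nM [3H]NMS at 37 °C in 3 mM MgHPO4 / 50 mM Tris-HCl, pH 7.3, and varying test-compound concentrations. Incubation was 120–360 min to reach equilibrium. Nonspecific binding was taken with 1 μM atropine. Bound label was filtered and counted. Curves were fitted to the ternary complex model of allosteric interaction. Three to four independent experiments.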

[3] = target: T1, Muscarinic acetylcholine receptor M2 (Sus scrofa); experiment: Half-maximal reduction towards Muscarinic acetylcholine receptor M2 in porcine heart using [3H]NMS as a radioligand; method in brief: as §1
[4] = target: T1, Muscarinic acetylcholine receptor M2 (Sus scrofa); experiment: Binding affinity towards Muscarinic acetylcholine receptor M2 in porcine heart using [3H]NMS as a radioligand; method in brief: as §2
[5] = test system: Muscarinic acetylcholine receptor M2 (Cavia porcellus); experiment: Palpha towards Muscarinic acetylcholine receptor M2 in guinea pig using [3H]NMS as a radioligand
[6] = test system: Muscarinic acetylcholine receptor M2 (Cavia porcellus); experiment: Palpha towards Muscarinic acetylcholine receptor M2 in guinea pig using [3H]-AF-DX 384 as a radioligand
[7] = test system: Muscarinic acetylcholine receptor M2 (Cavia porcellus); experiment: Half-maximally reduction towards muscarinic 2 receptor in guinea pig using [3H]-AF-DX 384 as a radioligand
[8] = test system: Muscarinic acetylcholine receptor M2 (Cavia porcellus); experiment: Binding affinity towards Muscarinic acetylcholine receptor M2 in guinea pig using [3H]-NMS as a radioligand
[9] = test system: Muscarinic acetylcholine receptor M2 (Cavia porcellus); experiment: Emax dissociation towards Muscarinic acetylcholine receptor M2 in guinea pig using [3H]NMS as a radioligand
[10] = test system: Muscarinic acetylcholine receptor M2 (Cavia porcellus); experiment: Half-maximal reduction towards Muscarinic acetylcholine receptor M2 in guinea pig using [3H]NMS as a radioligand
[11] = test system: Muscarinic acetylcholine receptor M2 (Cavia porcellus); experiment: Emax dissociation towards Muscarinic acetylcholine receptor M2 in guinea pig using [3H]AF-DX 384 as a radioligand
[12] = test system: Muscarinic acetylcholine receptor M2 (Cavia porcellus); experiment: Binding affinity towards Muscarinic acetylcholine receptor M2 in guinea pig using [3H]-AF-DX 384 as a radioligand

Row | Structure (SMILES) | Emax,diss [1] [%] | Palpha [2] | pEC0.5,diss [3] | pKA [4] | Palpha [5] | Palpha [6] | pEC0.5,diss [7] | pKA [8] | Emax,diss [9] [%] | pEC0.5,diss [10] | Emax,diss [11] [%] | pKA [12]
1 | CCCN(CCCN1C(=O)CCC1=O)CC1CCCCN1CCNC(=O)N1c2ccccc2C(=O)Nc2cccnc21 (stereo not given) | 76 | -1.8 | 4.95 | 8.01 | – | – | – | – | – | – | – | –
2 | CCCN(CCCCCCN1C(=O)c2ccccc2C1=O)CC1CCCCN1CCNC(=O)N1c2ccccc2C(=O)Nc2cccnc21 (stereo not given) | 100 | 0.05 | 6.75 | 6.71 | – | – | – | – | – | – | – | –
3 | CCC[N+](C)(C)CCCN1C(=O)c2ccccc2C1=O | – | – | – | – | -0.78 | < -2 | 2.98 | 3.55 | 90 | 3.76 | 73 | 4.1
4 | C[N+](C)(C)CCCN1C(=O)c2ccccc2C1=O | – | – | – | – | -1.21 | < -2 | 3 | 3.95 | 100 | 3.21 | 25 | 4.51

The next lines start with the values.

Row | Emax,diss [1] [%] | Palpha [2] | pEC0.5,diss [3] | pKA [4] | Palpha [5] | Palpha [6] | pEC0.5,diss [7] | pKA [8] | Emax,diss [9] [%] | pEC0.5,diss [10] | Emax,diss [11] [%] | pKA [12] | Structure (SMILES)
5 | 100 | -0.58 | 6.78 | 6.83 | – | – | – | – | – | – | – | – | CCCN(CCCCCC[N+](C)(C)CCCN1C(=O)c2ccccc2C1=O)CC1CCCCN1CCNC(=O)N1c2ccccc2C(=O)Nc2cccnc21 (stereo not given)
6 | 100 | < -2 | 4.65 | 8.14 | – | – | – | – | – | – | – | – | CCCN(CCC)CC1CCCCN1CCNC(=O)N1c2ccccc2C(=O)Nc2cccnc21 (stereo not given)
7 | – | – | – | – | -1.55 | -1.35 | 4.11 | 5.08 | 100 | 4.06 | 82 | 5.8 | CCCCCC[N+](C)(C)CCCN1C(=O)c2ccccc2C1=O
8 | 100 | 1.07 | 6.87 | 5.89 | – | – | – | – | – | – | – | – | CCCN(CCCN1C(=O)c2ccccc2C1=O)CC1CCCCN1CCNC(=O)N1c2ccccc2C(=O)Nc2cccnc21 (stereo not given)
9 | – | – | – | – | -0.49 | -1.56 | 3.67 | 5.24 | 100 | 4.82 | 68 | 5.93 | C[N+](C)(CCCCCC[N+](C)(C)CCCN1C(=O)c2ccccc2C1=O)CCCN1C(=O)CCC1=O
10 | – | – | – | – | -1.03 | < -2 | 3.33 | 4.12 | 100 | 3.35 | 34 | 4.44 | CC[N+](C)(C)CCCN1C(=O)c2ccccc2C1=O
